Reference: PMC10993231 (RSC Advances, 2024)

Assay: Stability of radiolabeled peptide in human plasma
Type: in vitro ADME
Settings: 37 °C, TLC read-out
Method in brief: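 The peptide was dissolved in DMSO and diluted with water, then iodinated with 131I (3 mCi) and chloramine-T in 0.05 mol L−1 PBS, pH 7.4. The mixture was vortexed 2 min at room temperature and the reaction stopped with sodium metabisulfite. The 131I-peptide was incubated with human plasma at 37 °C for up to 72 h to gauge proteolytic degradation.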

- Radioactivity remaining after incubation in human plasma (5 h incubation): > 90%
- Radioactivity remaining after incubation in human plasma (72 hours incubation): 57.5%
Substance: ^131I-cWIWLYA (head to tail)
